Compounds with a hit are over-represented: about 3.1% of the library has one in this group of screens.
rRNA inh HTS = reduced GFP signal of wild-type E. coli, primary screen, bacterial rRNA inhibitor project, GFP/RFP fluorescence, OD600, single point. GFP signal change (wild-type ribosome), % (no concentration beside the values). E. coli WT GFP vs humanized-ribosome RFP mutants, 24 h; stronger effect = lower value; DMSO median 0, no signal -100. AID 720706, 2013. 350,000 tested, 1.6% active;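 active = significant combined selectivity score with lowered wild-type GFP, culture density cut under 30%, mutant RFP and density less affected; inactive = any of these conditions unmet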
CFTR F508del cor = F508del CFTR correction, initial screen, CFBE line, single point; activity (quench increase), % at 7.58 µM; AID 720511, 2013; 350,000 tested, 0.36% active; CFBE cells, YFP halide quenching; stimulated with forskolin plus potentiator P3; % fluorescence drop versus neutral controls;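 active = mean added fluorescence quench of at least 8% versus neutral control, with both replicates also reaching 8%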;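 also: cells transiently co-express mutant CFTR-F508del with the halide-sensitive YFP; corrector assay measuring rescue of mutant channel to the surface after 24 h compound exposure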
ERAP1 inh = human ERAP1 aminopeptidase inhibitors, primary screen, biochemical, single point, plate reader; Endoplasmic reticulum aminopeptidase 1 (Homo sapiens), Q9NZ08; recombinant ERAP1, Leu-AMC fluorescence, 60 min; inhibition, % at 10.7 µM; 340,000 tested, 0.15% active;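 active = mean replicate inhibition of at least 30%, or all replicates individually reaching that 30% level; inactive = mean below 30% and not every replicate reaching it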
S100A4 inh HTS = inhibitors of S100A4-myosin IIA peptide binding, primary screen, biochemical, fluorescence polarization, TAMRA-MyoIIA peptide | Protein S100-A4 (Homo sapiens), P26447 | inhibition, % at 10.7 µM | 360,000 tested, 0.14% active;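 active = mean inhibition of at least 70% across replicates, with every replicate also reaching that level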
Target sequence (P26447 whole entry, looked up): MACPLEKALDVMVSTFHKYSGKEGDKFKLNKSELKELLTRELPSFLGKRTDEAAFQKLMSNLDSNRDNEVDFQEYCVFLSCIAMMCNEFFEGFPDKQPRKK
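Test system: S100A4 monomer protein. Medium: HEPES buffer with Ca2+, pH 7.2. Reagent: fluorescent myosin IIA peptide, 5 nM. Compound dosing: single-point compound testing. Timing: 5 min between mix addition and reading. Benchmarks: DMSO neutral and TFP positive wells.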
SIRT5 block = SIRT5 desuccinylase inhibitors, primary screen, biochemical, fluorescence imaging, single point, set 5. NAD-dependent protein deacylase sirtuin-5, mitochondrial (Homo sapiens), Q9NXA8. Purified SirT5, succinyl-peptide AMC, trypsin-coupled fluorescence. inhibition, % at 15 µM. 330,000 tested, 1.1% active. AID 652115, 2013; in the data active = inhibition above about 15%
Target sequence (Q9NXA8 whole entry, looked up): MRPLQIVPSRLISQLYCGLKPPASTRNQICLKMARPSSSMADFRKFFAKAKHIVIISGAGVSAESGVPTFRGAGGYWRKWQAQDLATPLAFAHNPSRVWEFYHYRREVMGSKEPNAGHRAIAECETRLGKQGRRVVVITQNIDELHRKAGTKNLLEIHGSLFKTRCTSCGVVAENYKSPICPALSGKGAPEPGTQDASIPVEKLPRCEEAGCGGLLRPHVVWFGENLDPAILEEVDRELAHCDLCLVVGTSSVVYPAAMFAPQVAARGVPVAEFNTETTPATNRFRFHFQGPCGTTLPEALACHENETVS
Large screens that a line does not name were inactive.

O=C(CSc1cn[nH]n1)Nc1cccc(C(=O)O)c1	ERAP1 inh 32
C[C@@H]1CN([C@H](C)CO)C(=O)c2cccc(NC(=O)c3ccc(-c4nccs4)cc3)c2O[C@@H]1CN(C)C(=O)Nc1ccc(F)cc1	none
CCOc1cc(N2CCOCC2)c(OCC)cc1NC(=O)CN1C(=O)NC2(CCCCC2)C1=O	CFTR F508del cor 22.2
Cc1cccc(Nc2ncnc3onc(-c4ccc(F)cc4)c23)c1C	SIRT5 block 16
CN1[C@@H]2c3ccc(-c4ccccc4)c(=O)n3C[C@@H]2[C@@H](CO)[C@@H]1C(=O)Nc1ccccc1	none
CC(=O)c1cccc(NC(=O)C(C)OC(=O)CCCN=C2NS(=O)(=O)c3ccccc32)c1 (stereo not given)	none
COc1ccc2c3c(n(C)c2c1)[C@H](CO)N(C)CC31CCN(CC2CC2)CC1	none (no result: ERAP1 inh, S100A4 inh HTS, SIRT5 block)
O=C(COc1ccccc1Br)Nc1ccc(S(=O)(=O)N2CCCC2)cc1	rRNA inh HTS -23
O=C(Cn1nnc2ccccc21)OCc1ccccc1	none
Cc1ccc(C(=O)OCC(=O)NC(C)c2ccccc2)s1 (stereo not given)	none
Cc1ccc(S(=O)(=O)N(C)C[C@@H]2OCCCC[C@H](C)Oc3ccc(NC(=O)NC4CCCCC4)cc3C(=O)N([C@H](C)CO)C[C@H]2C)cc1	SIRT5 block 16
C[C@H](CO)N1C[C@H](C)[C@H](CN(C)CC2CCCC2)Oc2ncc(-c3cccc(F)c3)cc2C1=O	none
COc1ccc(NC(=O)Nc2ccc3c(c2)CC(=O)N([C@H](C)CO)C[C@H](C)[C@@H](CN(C)Cc2ccc(C(=O)O)cc2)O3)cc1	none
O=C1CC(c2ccccc2)CC2=C1C=Nc1ccccc1N2 (stereo not given)	CFTR F508del cor 9.2 (no result: ERAP1 inh)
CC(C)CC#Cc1ccc2c(c1)O[C@H](CN(C)S(=O)(=O)c1cccc(F)c1)[C@@H](C)CN([C@H](C)CO)S2(=O)=O	SIRT5 block 16
COc1cccc(-c2ccc([C@@H]3[C@@H](CO)N4CCCCN(S(=O)(=O)c5cccs5)C[C@H]34)cc2)c1	none
COc1ccc(S(=O)(=O)Nc2ccc3c(c2)CC(=O)N([C@H](C)CO)C[C@H](C)[C@@H](CN(C)CC2CC2)O3)cc1	S100A4 inh HTS 118
N#C/C(=C\Nc1ccc(Cl)cn1)S(=O)(=O)c1ccccc1	rRNA inh HTS -35
CCC(=O)Nc1ccc2c(c1)C(=O)N(C)C[C@@H](OC)[C@H](C)CN[C@@H](C)CO2	none
COc1ccc(CN(C)C[C@H]2Oc3c(NC(=O)CCCCCC(=O)Nc4ccccc4N)cccc3C(=O)N([C@H](C)CO)C[C@@H]2C)cc1	none
COc1cc(OC)cc(C(=O)N2CC(=O)Nc3ccccc32)c1	CFTR F508del cor 8.7
C[C@@H]1CN([C@@H](C)CO)C(=O)c2cccc(NC(=O)Nc3ccc4c(c3)OCO4)c2O[C@@H]1CN(C)S(=O)(=O)c1ccccc1	none
COc1cc(-c2noc(C)c2C#Cc2ccsc2)cc(OC)c1OC	CFTR F508del cor 11
C[C@@H](NC(=O)C[C@H]1C[C@@H]2c3cc(NC(=O)CN(C)C)ccc3O[C@@H]2[C@@H](CO)O1)c1ccccc1	none
COc1cccc2sc(N(CCN(C)C)C(=O)c3ccc4c(c3)CCCC4)nc12	rRNA inh HTS -30
C[C@H](CO)N1C[C@H](C)[C@H](CN(C)C(=O)Nc2ccccc2)Oc2c(NS(=O)(=O)c3ccc(F)cc3)cccc2C1=O	none
C/C=C/c1ccc([C@H]2[C@@H](CO)N(C(=O)CN(C)C)C23CN(C(=O)C2CC2)C3)cc1	none
CC1(C)CC(=O)C(C2C3=C(CC(C)(C)CC3=O)Oc3ccccc32)C(=O)C1 (stereo not given)	rRNA inh HTS -22
CC1CCC(NC(=O)CN2C(=O)NC3(CCCCCC3)C2=O)CC1 (stereo not given)	SIRT5 block 16
C[C@H](NC(=O)[C@@H]1[C@@H](CO)[C@@H]2Cn3c(cccc3=O)[C@@H]2N1Cc1ccncc1)c1ccccc1	none
COc1ccc(C(=O)N/N=C(\Cc2ncc[nH]2)c2ccccc2)cc1	none
O=C1CN(C(=O)COc2cccc(F)c2)c2ccccc2N1	SIRT5 block 18 (no result: CFTR F508del cor)
O=C(CN1CCOCC1)N1CCCCN2[C@H](C1)[C@H](c1ccc(-c3ccccc3)cc1)[C@@H]2CO	SIRT5 block 21
COc1ccc(NS(=O)(=O)c2cccc(Cl)c2Cl)cc1S(=O)(=O)N1CCCCC1	rRNA inh HTS -35 (no result: CFTR F508del cor)
C[C@@H]1CCCCO[C@H](CN(C)C(=O)NC2CCCCC2)[C@H](C)CN([C@@H](C)CO)C(=O)c2cc(NS(=O)(=O)c3ccc(Cl)cc3)ccc2O1	none
Cc1ccc(CN2CC(=O)N3[C@@H](CO)[C@H](c4ccc(-c5ccccc5F)cc4)[C@@H]3C2)cc1	SIRT5 block 15
CC(=O)Nc1ccc(NC(=O)C(C)OC(=O)CCCN=C2NS(=O)(=O)c3ccccc32)cc1 (stereo not given)	S100A4 inh HTS 136.2
COc1cc(C(=O)N/N=C(\c2ccccc2)c2ccccn2)cc(OC)c1OC	CFTR F508del cor 12
COc1ccc(N2CCN(C(=O)CN(C)S(=O)(=O)c3cc(C)ccc3OC)CC2)cc1	SIRT5 block 19.4
Cc1cccc(NC(=O)CC2C(=O)NCCN2C(=O)Nc2ccc(Cl)cc2)c1 (stereo not given)	rRNA inh HTS -32
O=C1CC(c2ccc(F)cc2)CC2=C1C=Nc1ccccc1N2 (stereo not given)	none
CCOC(=O)c1ccc(NC(=O)c2cccc(C)c2[N+](=O)[O-])cc1	none
O=C1CCCCN1CCC(=O)N1CCCC(N2CCN(c3cccc(Cl)c3)CC2)C1 (stereo not given)	none
Cc1cccc(S(=O)(=O)N2CC[C@@H]3[C@@H](CO)N(C)c4ccc(-c5ccccc5F)cc4[C@@H]32)c1	none
Cn1c(CSc2nc3ccc(Br)cc3[nH]2)nc2ccccc21	rRNA inh HTS -22
Cc1ccc(S(=O)(=O)Nc2ccc3c(c2)C(=O)N([C@@H](C)CO)C[C@H](C)[C@@H](CN(C)C(=O)Nc2cccc4ccccc24)OCCCC[C@@H](C)O3)cc1	SIRT5 block 16
Cc1cccc(C)c1NC(=O)N1CCCCCCC1	SIRT5 block 28.4
Cc1ccc(S(=O)(=O)N(C)C[C@@H]2OCCCC[C@@H](C)Oc3ccc(NS(=O)(=O)c4ccccc4)cc3C(=O)N([C@@H](C)CO)C[C@H]2C)cc1	SIRT5 block 19
CC1(C)NC(=O)N(CC(=O)OCC(=O)NC(=O)c2ccccc2)C1=O	ERAP1 inh 64

Assay outcomes deposited in PubChem BioAssay by Broad Institute.
